Measured values reported in ChEMBL document CHEMBL5724801, “EUbOPEN Chemogenomics Library - Multiplex” (2024).
Values joined by “and” are separate entries in the source; they are usually repeats but may differ in a detail not shown here. Equal values may be shown once.

Tested on: Fibroblast
Experiment: Multiplex assay against human fibroblast
Format: toxicity, cell-based
Procedure, shortened: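 Phenotypes for tubulin, mitochondrial mass and membrane permeability are expressed as per cents of healthy-nucleus cells. Cells were stained live at seeding with Hoechst33342, BioTracker Green Microtubule Cytoskeleton Dye, MitoTracker Red and Annexin V Alexa Fluor 680, then imaged after compound addition on a CQ1 microscope at 37°C and 5% CO2. Machine-learning gating in CellPathfinder separated Hoechst high-intensity objects from normal cells, divided normal cells by nuclear state (healthy, pyknosed, fragmented) and divided pyknosed cells into mitotic or apoptotic.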

[1] = 12 h, 1 µM, compound concentration 1 uM
[2] = 12 h, 10 µM, compound concentration 10 uM
[3] = 24 h, 1 µM, compound concentration 1 uM
[4] = 24 h, 10 µM, compound concentration 10 uM
[5] = 48 h, 1 µM, compound concentration 1 uM
[6] = 48 h, 10 µM, compound concentration 10 uM

## Cl.NCCc1ccc(O)c(O)c1 [DOPAMINE HYDROCHLORIDE]
[1]
  Population Apoptotic (%): 42% and 44%
  Population Fragmented Nuclei (%): 13% and 34%
  Population Healthy Nuclei (%): 63% and 40%
  Population Hoechst High Intensity Objects (%): 1%
  Population Membrane Permeable-Phenotype (%): 0% and 4%
  Population Mitochondria Different-Phenotype (%): 1% and 6%
  Population Mitotic Cells (%): 57% and 55%
  Population Normal (%): 98%
  Population Pyknosed Nuclei (%): 23% and 24%
  Population Tubulin-Different-Phenotype (%): 34% and 45%
  Total Cell Count: 115 and 152
[2]
  Population Apoptotic (%): 56% and 41%
  Population Fragmented Nuclei (%): 14% and 35%
  Population Healthy Nuclei (%): 62% and 40%
  Population Hoechst High Intensity Objects (%): 3% and 4%
  Population Membrane Permeable-Phenotype (%): 0% and 6%
  Population Mitochondria Different-Phenotype (%): 3% and 6%
  Population Mitotic Cells (%): 43% and 58%
  Population Normal (%): 96% and 95%
  Population Pyknosed Nuclei (%): 23%
  Total Cell Count: 135 and 127
[3]
  Population Apoptotic (%): 55% and 51%
  Population Fragmented Nuclei (%): 14% and 34%
  Population Healthy Nuclei (%): 69% and 47%
  Population Hoechst High Intensity Objects (%): 0% and 2%
  Population Membrane Permeable-Phenotype (%): 1% and 7%
  Population Mitochondria Different-Phenotype (%): 1% and 0%
  Population Mitotic Cells (%): 44% and 48%
  Population Normal (%): 99% and 97%
  Population Pyknosed Nuclei (%): 16% and 18%
  Population Tubulin-Different-Phenotype (%): 31% and 37%
  Total Cell Count: 112 and 150
[4]
  Population Apoptotic (%): 55% and 47%
  Population Fragmented Nuclei (%): 16% and 37%
  Population Healthy Nuclei (%): 69% and 46%
  Population Hoechst High Intensity Objects (%): 2% and 3%
  Population Membrane Permeable-Phenotype (%): 1% and 3%
  Population Mitochondria Different-Phenotype (%): 5% and 7%
  Population Mitotic Cells (%): 44% and 52%
  Population Normal (%): 97% and 96%
  Population Pyknosed Nuclei (%): 13% and 15%
  Population Tubulin-Different-Phenotype (%): 22% and 56%
  Total Cell Count: 136 and 126
[5]
  Population Apoptotic (%): 36% and 38%
  Population Fragmented Nuclei (%): 22% and 33%
  Population Healthy Nuclei (%): 66% and 52%
  Population Hoechst High Intensity Objects (%): 6%
  Population Membrane Permeable-Phenotype (%): 1% and 5%
  Population Mitochondria Different-Phenotype (%): 2% and 3%
  Population Mitotic Cells (%): 63% and 61%
  Population Normal (%): 93%
  Population Pyknosed Nuclei (%): 10% and 14%
  Population Tubulin-Different-Phenotype (%): 28% and 43%
  Total Cell Count: 110 and 159
[6]
  Population Apoptotic (%): 87% and 90%
  Population Fragmented Nuclei (%): 21% and 31%
  Population Healthy Nuclei (%): 66% and 60%
  Population Hoechst High Intensity Objects (%): 4% and 0%
  Population Membrane Permeable-Phenotype (%): 0% and 7%
  Population Mitochondria Different-Phenotype (%): 4%
  Population Mitotic Cells (%): 12% and 10%
  Population Normal (%): 95% and 99%
  Population Pyknosed Nuclei (%): 11% and 8%
  Population Tubulin-Different-Phenotype (%): 25% and 56%
  Total Cell Count: 141 and 116

## CNC[C@H](O)c1ccc(O)c(O)c1 [EPINEPHRINE]
[1]
  Population Apoptotic (%): 36% and 40%
  Population Fragmented Nuclei (%): 17% and 38%
  Population Healthy Nuclei (%): 66% and 44%
  Population Hoechst High Intensity Objects (%): 1%
  Population Mitochondria Different-Phenotype (%): 3% and 7%
  Population Mitotic Cells (%): 63% and 60%
  Population Normal (%): 98%
  Population Pyknosed Nuclei (%): 16% and 17%
  Population Tubulin-Different-Phenotype (%): 15% and 42%
[2]
  Population Apoptotic (%): 40% and 32%
  Population Fragmented Nuclei (%): 18% and 39%
  Population Healthy Nuclei (%): 61% and 37%
  Population Hoechst High Intensity Objects (%): 3% and 7%
  Population Mitochondria Different-Phenotype (%): 6% and 8%
  Population Mitotic Cells (%): 60% and 67%
  Population Normal (%): 96% and 92%
  Population Pyknosed Nuclei (%): 20% and 23%
  Population Tubulin-Different-Phenotype (%): 23% and 55%
[3]
  Population Apoptotic (%): 54% and 23%
  Population Healthy Nuclei (%): 70% and 47%
  Population Hoechst High Intensity Objects (%): 0% and 3%
  Population Membrane Permeable-Phenotype (%): 0% and 12%
  Population Mitochondria Different-Phenotype (%): 3% and 6%
  Population Mitotic Cells (%): 45% and 76%
  Population Normal (%): 99% and 96%
  Population Pyknosed Nuclei (%): 16% and 14%
  Population Tubulin-Different-Phenotype (%): 11% and 32%
[4]
  Population Apoptotic (%): 65% and 38%
  Population Fragmented Nuclei (%): 16% and 39%
  Population Healthy Nuclei (%): 60% and 44%
  Population Hoechst High Intensity Objects (%): 3%
  Population Membrane Permeable-Phenotype (%): 0% and 12%
  Population Mitochondria Different-Phenotype (%): 5% and 4%
  Population Mitotic Cells (%): 34% and 61%
  Population Normal (%): 96%
  Population Pyknosed Nuclei (%): 23% and 15%
  Population Tubulin-Different-Phenotype (%): 21% and 51%
[5]
  Population Apoptotic (%): 50% and 38%
  Population Fragmented Nuclei (%): 17% and 41%
  Population Healthy Nuclei (%): 67% and 48%
  Population Hoechst High Intensity Objects (%): 1%
  Population Membrane Permeable-Phenotype (%): 0% and 6%
  Population Mitochondria Different-Phenotype (%): 6% and 5%
  Population Mitotic Cells (%): 50% and 61%
  Population Normal (%): 98%
  Population Pyknosed Nuclei (%): 15% and 10%
  Population Tubulin-Different-Phenotype (%): 23% and 45%
[6]
  Population Apoptotic (%): 77% and 37%
  Population Fragmented Nuclei (%): 20% and 50%
  Population Healthy Nuclei (%): 65% and 44%
  Population Hoechst High Intensity Objects (%): 2% and 3%
  Population Membrane Permeable-Phenotype (%): 2% and 6%
  Population Mitochondria Different-Phenotype (%): 4% and 3%
  Population Mitotic Cells (%): 22% and 62%
  Population Normal (%): 97% and 96%
  Population Pyknosed Nuclei (%): 13% and 5%
  Population Tubulin-Different-Phenotype (%): 32% and 46%
